Results published in paper PMC5766731 (Clinical Pharmacokinetics, 2017).

Experiments:
[1] = Part III safety assessment; format: in vivo, human
Procedure, shortened: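 Safety monitored under ICH-GCP in each part (single 10–300 mg; alternate-day 100–300 mg; 150 mg fasted/fed crossover). Assessments: adverse events coded with MedDRA version 18.0, clinical examinations, frequent vital signs, 12-lead ECGs, clinical laboratory tests, and continuous ECG for 24 h post-dose in parts I and II. Post-dose vs baseline compared by paired two-sided t test, α = 0.05.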

[2] = test system: cytochrome P450 (CYP); details: cited from earlier work
[3] = Part II multiple ascending-dose pharmacokinetics; format: in vivo, human; details: for t max / AUCt / AUC∞ / Accumulation Index / C max / CL / V z/F_obs / t ½ / λz: part II, N 6; for t max: mean (range) per footnote; for AUCt / AUC∞ / Accumulation Index / C max / CL / V z/F_obs / t ½ / λz: mean ± SD
Procedure, shortened: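 Four panels of eight (six drug, two placebo) were dosed orally, fasted, with 100, 150, 200 or 300 mg on Days 1, 3 and 5. Blood was taken pre-dose and at 0.5–36 h after the Day 1 and Day 5 doses, pre-dose and 12, 24 and 36 h after Day 3, and 48 and 72 h after Day 5. Diluted-blood LC-MS/MS (LLOQ 2 ng/mL). Accumulation index was derived.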

[4] = 100 mg oral on Days 1, 3, 5, Day 1
[5] = 100 mg oral on Days 1, 3, 5, Day 5
[6] = 150 mg oral on Days 1, 3, 5, Day 1
[7] = 150 mg oral on Days 1, 3, 5, Day 5
[8] = 200 mg oral on Days 1, 3, 5, Day 1
[9] = 200 mg oral on Days 1, 3, 5, Day 5

For `O=C(O)CNC(=O)c1c(O)c2ccccc2n(OCC2CC2)c1=O` [ZYAN1], the “Adverse events (Test)” value ([1]; Food and sex effect 150 mg panel) is given as “Palpitation, cellulitis, back pain, musculoskeletal pain, head discomfort, headache (2), folliculitis, cellulitis”, the “total AEs reported” value ([1]; part III crossover, 150 mg) is given as 11 and the “potential for cytochrome P450 (CYP)-mediated drug–drug interactions” value [2] is given as “minimal potential”. For the same compound, the “median t max, range” value ([3]; 100, 150, 200, 300 mg, first or fifth day of dosing) was 1.5 to 3.0 h, the “accumulation of the drug” value ([3]; after first and third dose of 100, 150, 200, 300 mg, alternate-day dosing) was “no accumulation of the drug was observed” and the “mean terminal t ½” value ([3]; in vivo) was “approximately 10 h”. For the same compound, the t max [3, 4] was 2.00 (1.00–3.00) h, the AUCt [3, 4] was 36,885.130 ± 11,488.927 h·ng/mL and the “AUC∞” value [3, 4] was 38,817.512 ± 13,184.682 h·ng/mL. For the same compound, the “Accumulation Index” value [3, 4] was 1.027 ± 0.018, the C max [3, 4] was 6549.000 ± 1567.979 ng/mL and the CL [3, 4] was 2834.521 ± 775.188 mL/h. For the same compound, the V z/F_obs [3, 4] was 34,916.562 ± 8463.050 mL, the “t ½” value [3, 4] was 8.811 ± 1.869 h and the λz [3, 4] was 0.082 ± 0.020 h⁻¹. For the same compound, the t max [3, 5] was 2.00 (1.50–2.50) h, the AUCt [3, 5] was 39,690.467 ± 11,051.227 h·ng/mL and the “AUC∞” value [3, 5] was 40,102.984 ± 11,276.275 h·ng/mL. The “Accumulation Index” value [3, 5] was 1.106 ± 0.128, the C max [3, 5] was 6566.667 ± 1525.703 ng/mL and the CL [3, 5] was 2744.020 ± 798.472 mL/h. For the same compound, the V z/F_obs [3, 5] was 47,571.130 ± 18,996.205 mL, the “t ½” value [3, 5] was 12.968 ± 6.654 h and the λz [3, 5] was 0.065 ± 0.029 h⁻¹. For the same compound, the t max [3, 6] was 1.50 (1.00–3.50) h, the AUCt [3, 6] was 59,780.215 ± 8539.865 h·ng/mL and the “AUC∞” value [3, 6] was 62,811.249 ± 10,222.543 h·ng/mL. For the same compound, the “Accumulation Index” value [3, 6] was 1.025 ± 0.026, the C max [3, 6] was 8185.667 ± 1215.600 ng/mL and the CL [3, 6] was 2487.695 ± 399.669 mL/h. The V z/F_obs [3, 6] was 29,315.063 ± 6213.656 mL, the “t ½” value [3, 6] was 8.390 ± 2.431 h and the λz [3, 6] was 0.088 ± 0.025 h⁻¹. The t max [3, 7] was 1.75 (0.50–3.00) h, the AUCt [3, 7] was 65,307.036 ± 9629.912 h·ng/mL and the “AUC∞” value [3, 7] was 65,706.064 ± 9748.640 h·ng/mL. The “Accumulation Index” value [3, 7] was 1.043 ± 0.026, the C max [3, 7] was 8657.000 ± 1190.575 ng/mL and the CL [3, 7] was 2398.514 ± 378.402 mL/h. The V z/F_obs [3, 7] was 34,943.264 ± 6986.821 mL, the “t ½” value [3, 7] was 10.205 ± 2.013 h and the λz [3, 7] was 0.070 ± 0.015 h⁻¹. For the same compound, the t max [3, 8] was 2.00 (1.50–3.50) h, the AUCt [3, 8] was 85,040.673 ± 12,019.503 h·ng/mL and the “AUC∞” value [3, 8] was 88,180.063 ± 13,633.711 h·ng/mL. The “Accumulation Index” value [3, 8] was 1.017 ± 0.019, the C max [3, 8] was 13,203.333 ± 2762.033 ng/mL and the CL [3, 8] was 2344.752 ± 361.388 mL/h. The V z/F_obs [3, 8] was 25,167.492 ± 5973.588 mL, the “t ½” value [3, 8] was 7.573 ± 2.103 h and the λz [3, 8] was 0.097 ± 0.024 h⁻¹. The t max [3, 9] was 1.75 (0.50–2.50) h, the AUCt [3, 9] was 77,994.986 ± 21,218.895 h·ng/mL and the “AUC∞” value [3, 9] was 78,368.940 ± 21,616.249 h·ng/mL. For the same compound, the “Accumulation Index” value [3, 9] was 1.033 ± 0.018 and the C max [3, 9] was 12,388.333 ± 1607.376 ng/mL.
